High-throughput results as filed in PubChem BioAssay.
M1 antag: blocks the rat M1 muscarinic receptor response to acetylcholine; P08482; CHO-M1 cells, Fluo-4 calcium, ACh EC80 antagonist mode; stronger effect = lower value; B-score at 10 µM; actives 3.4% (n = 64,000); AID 628;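 active = calcium fluorescence response, raw or row-and-column corrected B-score, differing from the plate sample mean either way at a set confidence level, mostly lower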
MT1-MMP txn act: MT1-MMP promoter transcription activation; AID 750; actives 0.16% (n = 86,000); HT1080 MT1-MMP promoter luciferase reporter, luminescence, overnight; stronger effect = higher value; activation factor at 10 µM;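 active = activation factor of at least 2 for MT1-MMP transcription at 10 µM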
RORA act: RORA (human) activation | P35398 | CHO-K1 Gal4-RORA LBD luciferase reporter, luminescence; percent increase over mock-subtracted basal signal | activation, % at 10 µM | actives 1.5% (n = 65,000) | AID 560;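 active = activation above the mean of all tested compounds plus 3 SD, cut at about 49% in these data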
Target sequence (P35398 whole entry, looked up, the tested form may be a part): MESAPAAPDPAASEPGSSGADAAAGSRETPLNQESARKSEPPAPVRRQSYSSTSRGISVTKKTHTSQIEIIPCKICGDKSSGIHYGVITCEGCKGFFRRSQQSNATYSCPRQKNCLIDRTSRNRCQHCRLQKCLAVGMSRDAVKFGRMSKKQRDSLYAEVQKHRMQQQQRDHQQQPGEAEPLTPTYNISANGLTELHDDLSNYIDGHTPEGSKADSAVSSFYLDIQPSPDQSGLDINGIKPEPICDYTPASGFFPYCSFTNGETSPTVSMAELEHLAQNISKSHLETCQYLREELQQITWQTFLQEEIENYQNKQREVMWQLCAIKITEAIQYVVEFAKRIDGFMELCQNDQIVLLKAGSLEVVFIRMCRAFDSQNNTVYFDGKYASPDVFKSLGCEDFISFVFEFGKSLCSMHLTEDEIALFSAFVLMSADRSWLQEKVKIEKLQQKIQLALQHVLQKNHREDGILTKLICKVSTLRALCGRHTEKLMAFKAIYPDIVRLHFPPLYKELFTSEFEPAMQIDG
SF1 activator: activators of human nuclear receptor SF-1; Q13285; CHO-K1 Gal4-SF-1 LBD luciferase reporter; % increase over DMSO SF-1-specific signal; activation, % at 10 µM; actives 1.9% (n = 65,000);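 active = activation above the mean activation of all tested compounds plus 3 SD, cut at about 50% in these data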
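Test system: CHO-K1 cells co-transfected with Gal4 DBD–human SF-1 LBD, 5xGal4 luciferase reporter. Quantity: 4,000 cells per well. Compound: 10 µM only. Incubation: compound added 1 h post-seeding, 20 h exposure at 37 °C, 5% CO2. Detection: SteadyLite luciferase luminescence. Replication: one test per compound.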
M1 ag: agonists of M1 muscarinic receptor | B-score at 10 µM | CHO-M1 cells, Fluo-4 calcium fluorescence, agonist mode; stronger effect = higher value | actives 3% (n = 64,000);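 active = fluorescence rise, raw or as B-score row- and column-corrected plate score, outside the 99.7% band of its plate's samples, either direction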
M1 antag conf: confirmation of rat M1 muscarinic receptor antagonists; shares compounds with M1 antag; CHO-M1 cells, Fluo-4 calcium, ACh EC80 antagonism; stronger effect = lower value; calcium response (max-min fluorescence) at 10 µM; actives 43% (n = 1,700); AID 677;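 active = calcium response below the same-plate mean of wells given acetylcholine alone at its 80%-effect dose, minus 3 SD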
mGluR4 antag: acts on human mGluR4 in M1 antagonist selectivity test. shares compounds with M1 antag. CHO-mGluR4 calcium flux, Fluo-4 fluorescence, glutamate EC80; stronger effect = lower value. fluorescence response (max-min) at 10 µM. actives 0.9% (n = 1,700). AID 678;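 active = fluorescence response below the plate's average for near-maximal glutamate wells, less 3 SD of those wells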;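 note: raw unnormalized fluorescence span taken in the window right after glutamate addition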
Of the large screens only hits and unclear results are named; the others gave an inactive call (follow-up assays come after a bar, where shown). Sampled rows, rich in hits. Any-hit rate of the full collection: about 6.3%.

COc1cc(-c2nc(-c3ccc4c(c3)-c3ccccc3S4(=O)=O)c(-c3ccccc3)[nH]2)cc(OC)c1O	none (no result: M1 antag, RORA act, SF1 activator, M1 ag)
O=P(O)(CCc1ccccc1)C(O)c1ccccc1 (configuration not stated)	none (no result: M1 antag, RORA act, SF1 activator, M1 ag)
COc1ccc(CNC(=O)CS(=O)Cc2nc(-c3ccccc3C)oc2C)cc1 (configuration not stated)	none
COCCn1c(=N)c(C(=O)NCCc2ccccc2)cc2c(=O)n3cccc(C)c3nc21	M1 antag -4.7 | M1 antag conf 194 | mGluR4 antag inactive
CN(CCNC(=O)c1cc2c(=O)n(C)c3ccccc3c2n1C)Cc1ccccc1	M1 antag -3.8 | M1 antag conf inactive | mGluR4 antag inactive
COc1ccccc1Nc1nc(N)nc(CN2CCC(Cc3ccccc3)CC2)n1	M1 antag -2.4 | M1 antag conf 452 | mGluR4 antag inactive
Cn1c(SC2C(=O)CC(C)(C)CC2=O)nnc1-c1ccco1	M1 antag -12 | M1 antag conf inactive | mGluR4 antag inactive
CCn1nnnc1NCc1ccc(N2CCCC2)cc1	M1 antag -17 (no result: MT1-MMP txn act) | M1 antag conf 503 | mGluR4 antag inactive
COC(=O)c1ccc(OCCN2C3=NCCN3c3ccccc32)cc1	M1 antag -9 | M1 antag conf 440 | mGluR4 antag inactive
Cc1cc(C)c2c(CN3CCN(C/C=C/c4ccccc4)CC3)cc(=O)oc2c1	M1 antag -3.6 | M1 antag conf 259 | mGluR4 antag inactive
COC(=O)Cn1cc(C(=O)C2CC2)c2ccccc21	M1 antag -1.6 | M1 antag conf inactive | mGluR4 antag inactive
O=C(Nc1nnc(-c2ccccc2F)s1)C1CCCO1 (configuration not stated)	none (no result: M1 antag, RORA act, SF1 activator, M1 ag)
Cn1c(COc2ccc3ccccc3c2)nnc1SCC(N)=O	M1 antag -0.16 | M1 antag conf inactive | mGluR4 antag inactive
Nc1ncnc2nc(SCc3ccccc3)[nH]c12	none
CCC(C)NS(=O)(=O)c1ccc(S(=O)(=O)N2CCCC3(CCCCC3)C2)cc1 (configuration not stated)	none (no result: M1 antag, RORA act, SF1 activator, M1 ag)
O=C(CC(=O)N1CCN(c2ccccn2)CC1)Nc1ccc2nc3n(c(=O)c2c1)CCCCC3	none
C=CCc1ccc(OCC(O)CN2CCCCC2C)c(OC)c1 (configuration not stated)	M1 antag -2.5 | M1 antag conf inactive | mGluR4 antag inactive
C=CCn1c2ccccc2c2nnc(SCN3C(=O)c4ccccc4C3=O)nc21	none (no result: MT1-MMP txn act, RORA act, SF1 activator)
O=c1c2[nH]c3ccccc3c2ncn1CCN1CCCCC1	none
C=CCn1c(C(C)NC(=O)CCC)nc2ccccc21 (configuration not stated)	none
COc1cc(C2N(c3ccc(F)cc3)C(=O)C3CCCN32)cc(OC)c1OC (configuration not stated)	M1 antag -4.4 | M1 antag conf inactive | mGluR4 antag inactive
COc1ccc(-c2noc(CCC(=O)Nc3ccc(C)c(C)c3)n2)cc1	M1 antag -3.2 | M1 antag conf inactive | mGluR4 antag inactive
Cc1cccn2c(=O)c3cc(C(=O)NCc4ccccc4)c(=N)n(CCCN4CCOCC4)c3nc12	M1 antag -3.3 | M1 antag conf 337 | mGluR4 antag inactive
Nc1nc(CN2CCN(c3ccccc3)CC2)nc(N2CCCc3ccccc32)n1	M1 antag -3.1 | M1 antag conf inactive | mGluR4 antag inactive
CCc1c(C(=O)NC2CCCC2)csc1C	M1 antag -2.2 | M1 antag conf inactive | mGluR4 antag inactive
c1ccc(Cn2nnnc2C(c2ccccc2)N2CCN(c3nc4ccccc4s3)CC2)cc1 (configuration not stated)	M1 antag -2.1 | M1 antag conf inactive | mGluR4 antag inactive
Cc1cc(/C=C(/C#N)c2cccc(F)c2)c(C)n1-c1cccnc1	M1 antag -5 | M1 antag conf inactive | mGluR4 antag inactive
Cc1ccc(C(=O)NCCCN2CCOCC2)cc1N1CCCC1=O	none
CCOC(=O)Cn1c(=N)n(CCOc2cccc(C)c2)c2ccccc21	M1 antag -0.8 | M1 antag conf inactive | mGluR4 antag inactive
COc1ccc(CCn2c(-c3ccco3)nc3oc4ccccc4c(=O)c3c2=O)cc1	none
CC(C)(C)NC(=O)CSc1nnc(Cc2ccc3c(c2)OCO3)n1C1CCCCC1	none
Cn1c(N)c(C(=O)COC(=O)C2(c3ccc(Cl)cc3)CCCC2)c(=O)n(C)c1=O	none (no result: M1 antag, RORA act, SF1 activator, M1 ag)
CCN(CC)c1ccc(/C=N/n2nnnc2N)c(O)c1	none
O=C1C(Cl)=C(N2CCN(Cc3ccccc3)CC2)C(=O)N1c1ccccc1	none
CCC1=C2CC[C@H]3C(=O)N(CC)C(=O)[C@H]3[C@H]2[C@@]2(Cc3ccccc3)C(=O)N(CCOC)C(=O)N2C1=O	none (no result: M1 antag, RORA act, SF1 activator, M1 ag)
COc1ccc(CCNC(=O)COC(=O)c2cnc(C)cn2)cc1	none (no result: M1 antag, RORA act, SF1 activator, M1 ag)
FC(F)(F)c1ccc(C2[C@H]3CN(CC4CCCCC4)[C@H](c4ccccc4)C34CC2(c2ccccc2)C4)cc1 (some centres not stated)	none (no result: M1 antag, RORA act, SF1 activator, M1 ag)
COc1ccc(C(c2nnnn2Cc2ccccc2)N2CCN(c3nc4ccccc4s3)CC2)cc1OC (configuration not stated)	none (no result: M1 antag, RORA act, SF1 activator, M1 ag)
CCN(CC)CCOC(=O)c1c(C)oc2ccc(OC)cc12	M1 antag -14 | M1 antag conf 98 | mGluR4 antag inactive
COCCn1c(Sc2nc(C)cs2)nc2c1c(=O)[nH]c(=O)n2C	M1 antag -4.1 | M1 antag conf inactive | mGluR4 antag inactive
O=C(CN1CCN(Cc2ccccc2)CC1)N1CCCc2c1c(=O)oc1ccc(O)cc21	M1 antag -6.1 | M1 antag conf 334 | mGluR4 antag inactive
Cc1nc2c(o1)CCc1ccccc1C2N1CCN(C)CC1 (configuration not stated)	M1 antag -15 | M1 antag conf 20 | mGluR4 antag inactive
O=C(CN1C(=O)NC2(CCCCCC2)C1=O)N1CCN(S(=O)(=O)c2ccc(Cl)cc2)CC1	none (no result: M1 antag, RORA act, SF1 activator, M1 ag)
CSc1cccc(NC(=O)c2cnccn2)c1	none (no result: M1 antag, RORA act, SF1 activator, M1 ag)
O=C(c1ccc([N+](=O)[O-])cc1)N(Cc1ccc(Br)cc1)N1C(=O)CCCC1=O	none (no result: M1 antag, RORA act, SF1 activator, M1 ag)
O=C1CC(N2CCN(S(=O)(=O)c3ccc(Cl)cc3)CC2)C(=O)N1CCc1ccccc1 (configuration not stated)	none (no result: M1 antag, M1 ag)
Nc1ncnc2nc(SCCN3CCCCC3)[nH]c12	M1 antag -2.8 | M1 antag conf inactive | mGluR4 antag inactive
CCOc1ccc(-c2noc(CCC(=O)O)n2)cc1	M1 antag -0.87 (no result: MT1-MMP txn act) | M1 antag conf inactive | mGluR4 antag inactive
Cc1cccc(Nc2ccccc2C(=O)OCC(=O)N2CCOCC2)c1C	M1 antag -4.2 | M1 antag conf inactive | mGluR4 antag inactive
CCN(C#N)c1nc(NC(C)C)nc(NC(C)C)n1	M1 antag -3.5 | M1 antag conf inactive | mGluR4 antag inactive
COc1ccc(S(=O)(=O)N2CCC(O)(c3ccc(Cl)cc3)CC2)cc1	M1 antag -3.8 | M1 antag conf 379 | mGluR4 antag inactive
O=C(NC1CCCCC1)c1noc2c1CCCCC2	M1 antag -1.9 | M1 antag conf inactive | mGluR4 antag inactive
O=c1oc2ccccc2n1CCCCCn1c(=O)oc2ccccc21	none
